Published values pooled from the literature.
Cell line: HeLa
Observed: cell growth or viability

Compound | test | conditions | measurement | result
CCN(CC)CCCC(C)Nc1ccnc2cc(Cl)ccc12 (stereo not drawn) | MTT | 48 h | CC50 | > 100 µg/mL
Fc1ccc(Oc2ccc(Nc3ccc4ncc(OCC5CCNCC5)nc4c3)cc2)cc1 | XTT | 7 days | EC50 | > 30 µM
Nc1nc2c(ncn2COCCO)c(=O)[nH]1 | MTT | 48 h | CC50 | 355 µM
c1cc(-c2cc3ncc(OCC4CCNCC4)nc3cc2-c2cccc(N3CCCCC3)c2)cc(N2CCCCC2)c1 | XTT | 7 days | EC50 | 24.2 µM
CCn1c(=O)c(-c2cc[nH]n2)cc2c(C)nc(N)nc21 | MTT |  | CC50 | 13.6 µM
c1cc(N2CCCC2)ccc1-c1cc2ncc(OCC3CCNCC3)nc2cc1-c1ccc(N2CCCC2)cc1 | XTT | 7 days | EC50 | > 30 µM
NC(=O)c1ncn([C@@H]2O[C@H](CO)[C@@H](O)[C@H]2O)n1 | MTT |  | CC50 | 115 µM
CC[C@H](CC[C@@H](C)[C@H]1CC[C@H]2[C@@H]3CC=C4C[C@@H](O)CC[C@]4(C)[C@H]3CC[C@]12C)C(C)C | MTT | 48 h | CC50 | > 100 µg/mL
CC(C)n1ncc2c(C(=O)NCC3(C)CNC3)cc(C3CC3)nc21 | neutral red | 0.33 µM | viability | 101%
